Laboratory results as given in ChEMBL document CHEMBL4043205, “Picomolar inhibition of β-galactosidase (bovine liver) attributed to loop closure” (Bioorg Med Chem, 2017).
Activity calls are given as the source filed them. The calls are words filed in the database; no cut-off is given here.

Legend:
Beta-galactosidase [1] = biological target: T1, Beta-galactosidase (Bos taurus, UniProt Q58D55); experiment: Inhibition of bovine liver beta-galactosidase using 4-nitrophenyl-beta-D-galactopyranoside substrate measured over 240 mins at 10 mins intervals by UV/Vis spectroscopy
T1 sequence (Q58D55 whole entry): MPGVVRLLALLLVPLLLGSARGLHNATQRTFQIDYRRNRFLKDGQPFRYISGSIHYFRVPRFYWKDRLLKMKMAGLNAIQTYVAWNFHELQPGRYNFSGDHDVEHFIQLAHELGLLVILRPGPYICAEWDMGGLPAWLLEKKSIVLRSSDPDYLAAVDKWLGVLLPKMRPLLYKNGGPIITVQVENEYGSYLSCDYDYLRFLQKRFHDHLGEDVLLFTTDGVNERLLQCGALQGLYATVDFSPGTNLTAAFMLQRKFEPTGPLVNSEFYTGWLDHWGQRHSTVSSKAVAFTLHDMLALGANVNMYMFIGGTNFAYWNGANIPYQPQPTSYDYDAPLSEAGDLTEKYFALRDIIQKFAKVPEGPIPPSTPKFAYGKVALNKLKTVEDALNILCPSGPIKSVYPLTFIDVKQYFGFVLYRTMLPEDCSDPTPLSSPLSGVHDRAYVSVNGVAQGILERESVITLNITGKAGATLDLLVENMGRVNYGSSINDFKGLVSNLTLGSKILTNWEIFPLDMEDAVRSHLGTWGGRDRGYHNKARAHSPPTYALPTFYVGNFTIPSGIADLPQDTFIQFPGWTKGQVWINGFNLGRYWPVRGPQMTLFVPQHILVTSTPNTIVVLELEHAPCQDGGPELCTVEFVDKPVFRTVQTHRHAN
Procedure, shortened: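 Bovine liver enzyme in 5 mM HEPES pH 7.50; 4-nitrophenyl-β-D-galactopyranoside mixed with 11 inhibitor dilutions (stocks 0.005–200 μM), equilibrated 30 °C 30 min, then enzyme added. Absorbance at 405 nm followed 240 min; final reads converted to percent inhibition against buffer control, plotted versus log inhibitor concentration; duplicates.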

Beta-galactosidase [2] = biological target: T1, Beta-galactosidase; experiment: Inhibition of bovine liver beta-galactosidase pre-incubated for 30 mins with 4-nitrophenyl-beta-D-galactopyranoside substrate before enzyme addition measured over 45 mins at 27 secs intervals by UV/Vis based spectroscopy
Procedure, shortened: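 Bovine liver enzyme (stock aliquot thawed, diluted in 5 mM HEPES, kept on ice). Varied 4-nitrophenyl-β-D-galactopyranoside with fixed inhibitor, pH 7.50 HEPES, equilibrated 30 °C 30 min before enzyme; 405 nm read for 45 min. Initial rates via ε 13,300 M−1 cm−1, fitted Michaelis-Menten at ≥2 inhibitor levels; competitive Ki from K′m = Km(1+[I]/Ki); duplicates, Lineweaver-Burk check.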

[3] = Inhibition of Aspergillus oryzae beta-galactosidase using 2-chloro-4-nitrophenyl b-dgalactopyranoside substrate
[4] = Inhibition of Aspergillus oryzae beta-galactosidase using 2-chloro-4-nitrophenyl b-dgalactopyranoside substrate relative to control
[5] = biological target: T2, Beta-galactosidase (Bos taurus) (UniProt Q58D55); experiment: Competitive inhibition of bovine liver beta-galactosidase using 4-nitrophenyl-beta-D-galactopyranoside substrate measured over 240 mins at 10 mins intervals by UV/Vis spectroscopy based Lineweaver-Burk plot
T2 sequence (whole entry): T1 sequence (Q58D55 whole entry)

[6] = biological target: T2, Beta-galactosidase (Bos taurus); experiment: Competitive inhibition of bovine liver beta-galactosidase using 4-nitrophenyl-beta-D-galactopyranoside substrate measured over 240 mins at 10 mins intervals by UV/Vis spectroscopy based Eddie-Hofstee plot
Aspergillus oryzae [7] = experiment: Inhibition of Aspergillus oryzae beta-galactosidase using 2-chloro-4-nitrophenyl b-dgalactopyranoside substrate by Lineweaver-Burk plot
Aspergillus oryzae [8] = experiment: Inhibition of Aspergillus oryzae beta-galactosidase using 2-chloro-4-nitrophenyl b-dgalactopyranoside substrate by Eddie-Hofstee plot
[9] = biological target: T2, Beta-galactosidase (Bos taurus); experiment: Binding affinity to bovine liver beta-galactosidase assessed as induction of changes in enzyme molar ellipticity by CD spectroscopy
Procedure, shortened: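 The bovine liver enzyme stock was diluted in 5 mM HEPES and kept on ice. It was mixed 1:1 by volume with aqueous inhibitor stock and equilibrated. Ellipticity was recorded from 190–275 nm at 0.5 nm resolution in a 10 mm path cell, averaging 5 scans. Spectra were background-corrected for unbound inhibitor and buffer.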

Aspergillus oryzae [10] = experiment: Binding affinity to Aspergillus oryzae beta-galactosidase assessed as induction of changes in enzyme molar ellipticity by CD spectroscopy

Compound `N=C1N[C@H](CO)[C@H](O)[C@H](O)[C@H]1O` has an IC50 (Beta-galactosidase [1]) greater than 50000 nM, a Ki (Beta-galactosidase [2]) of 2000 nM and a Ki [3] of 150 nM. The IC50 [4] was 830 nM, the “Inhibition mode (qualitative, Lineweaver-Burk)” value (from here on “Inhibition mode”) [5] was “Active” and the “competitive inhibition (qualitative call)” value (from here on “competitive inhibition”) [6] was “Active”. For the same compound, the inhibition activity (Aspergillus oryzae [7]) was “Active”, the “inhibition activity (qualitative)” value (Aspergillus oryzae [8]) was “Active” and the Activity [9] was “inactive”. The Activity (Aspergillus oryzae [10]) was “inactive”.
`CO[C@H]1C(NCc2ccc(C)cc2)=N[C@H](CO)[C@H](O)[C@@H]1O` gave an IC50 (Beta-galactosidase [1]) of 10800 nM, a Ki (Beta-galactosidase [2]) of 1500 nM and a Ki [3] of 3400 nM. For the same compound, the IC50 [4] was 41400 nM, the “Inhibition mode” value [5] was “Active” and the “competitive inhibition” value [6] was “Active”. The inhibition activity (Aspergillus oryzae [7]) was “Active”, the “inhibition activity (qualitative)” value (Aspergillus oryzae [8]) was “Active” and the Activity [9] was “inactive”. The Activity (Aspergillus oryzae [10]) was “inactive”.
Work on `OC[C@H]1N/C(=N\Cc2ccccc2)[C@H](O)[C@@H](O)[C@H]1O` yielded an IC50 (Beta-galactosidase [1]) of 18.9 nM, a Ki (Beta-galactosidase [2]) of 0.05 nM and a Ki [3] of 21.1 nM. For the same compound, the IC50 [4] was 49 nM, the “Inhibition mode” value [5] was “Active” and the “competitive inhibition” value [6] was “Active”. For the same compound, the inhibition activity (Aspergillus oryzae [7]) was “Active”, the “inhibition activity (qualitative)” value (Aspergillus oryzae [8]) was “Active” and the Activity [9] was “inactive”. The Activity (Aspergillus oryzae [10]) was “inactive”.
